Measured values taken from ChEMBL document CHEMBL4251751 (J Med Chem, 2018).
Values after ≈ are worked out from the molar mass of the structure shown. Active and inactive are the calls of the source. No cut-off for these calls is given here.

Assays:
[1] = molecular target: T1, Peroxisome proliferator-activated receptor gamma (Mus musculus, UniProt P37238); assay: Agonist activity at PPARgamma in mouse 3T3-L1 cells assessed as increase in CD36 mRNA expression at 1 uM after 15 days by quantitative real-time PCR method; type: cell-based; details: 3t3-l1, 360 h
T1 sequence (P37238 whole entry): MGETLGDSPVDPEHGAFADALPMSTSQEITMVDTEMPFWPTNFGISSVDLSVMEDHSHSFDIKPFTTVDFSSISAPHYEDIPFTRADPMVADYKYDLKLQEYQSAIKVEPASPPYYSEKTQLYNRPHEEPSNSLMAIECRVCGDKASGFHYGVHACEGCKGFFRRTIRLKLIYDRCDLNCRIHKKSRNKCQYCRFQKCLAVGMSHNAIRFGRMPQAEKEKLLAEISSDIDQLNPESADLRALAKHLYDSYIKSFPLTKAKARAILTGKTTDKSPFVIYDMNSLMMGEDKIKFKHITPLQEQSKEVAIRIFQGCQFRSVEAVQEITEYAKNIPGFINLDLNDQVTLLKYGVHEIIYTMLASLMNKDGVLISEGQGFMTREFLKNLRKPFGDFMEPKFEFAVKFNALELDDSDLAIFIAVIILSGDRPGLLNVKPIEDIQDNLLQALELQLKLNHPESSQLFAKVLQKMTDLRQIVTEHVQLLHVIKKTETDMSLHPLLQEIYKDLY

[2] = molecular target: T2, Peroxisome proliferator-activated receptor gamma (Mus musculus) (UniProt P37238); assay: Agonist activity at PPARgamma in mouse 3T3-L1 cells assessed as increase in CPT1A mRNA expression at 1 uM after 15 days by quantitative real-time PCR method; type: cell-based
T2 sequence (whole entry): T1 sequence (P37238 whole entry)

[3] = molecular target: T1, Peroxisome proliferator-activated receptor gamma; assay: Agonist activity at PPARgamma in mouse 3T3-L1 cells assessed as induction of adipocyte differentiation at 1 uM after 15 days by Oil Red O staining-based assay; type: cell-based; details: 3t3-l1, 360 h
[4] = molecular target: T3, Bifunctional epoxide hydrolase 2 (Homo sapiens, UniProt P34913); assay: Inhibition of recombinant human sEH using PHOME as substrate preincubated for 30 mins followed by substrate addition and measured after 30 mins by spectrofluorimetry
T3 sequence (P34913 whole entry): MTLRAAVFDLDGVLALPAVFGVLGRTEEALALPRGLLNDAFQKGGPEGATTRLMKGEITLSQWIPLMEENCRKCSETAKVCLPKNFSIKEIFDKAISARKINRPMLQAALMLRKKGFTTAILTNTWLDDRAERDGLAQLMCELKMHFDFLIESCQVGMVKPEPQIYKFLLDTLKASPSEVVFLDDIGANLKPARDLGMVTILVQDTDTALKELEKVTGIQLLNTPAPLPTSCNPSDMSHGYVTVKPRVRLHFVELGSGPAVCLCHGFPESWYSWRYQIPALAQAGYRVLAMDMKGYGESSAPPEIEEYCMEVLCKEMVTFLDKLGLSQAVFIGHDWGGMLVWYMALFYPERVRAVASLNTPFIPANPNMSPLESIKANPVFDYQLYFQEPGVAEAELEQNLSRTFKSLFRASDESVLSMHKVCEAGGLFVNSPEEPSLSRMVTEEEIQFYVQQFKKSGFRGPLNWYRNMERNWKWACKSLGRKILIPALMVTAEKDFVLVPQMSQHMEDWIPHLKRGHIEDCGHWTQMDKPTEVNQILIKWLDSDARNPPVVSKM

[5] = molecular target: T4, Peroxisome proliferator-activated receptor gamma (Homo sapiens, UniProt P37231); assay: Partial agonist activity at human PPARgamma LBD expressed HEK293T cells after 12 to 14 hrs by dual-glo luciferase reporter gene assay
T4 sequence (P37231 whole entry): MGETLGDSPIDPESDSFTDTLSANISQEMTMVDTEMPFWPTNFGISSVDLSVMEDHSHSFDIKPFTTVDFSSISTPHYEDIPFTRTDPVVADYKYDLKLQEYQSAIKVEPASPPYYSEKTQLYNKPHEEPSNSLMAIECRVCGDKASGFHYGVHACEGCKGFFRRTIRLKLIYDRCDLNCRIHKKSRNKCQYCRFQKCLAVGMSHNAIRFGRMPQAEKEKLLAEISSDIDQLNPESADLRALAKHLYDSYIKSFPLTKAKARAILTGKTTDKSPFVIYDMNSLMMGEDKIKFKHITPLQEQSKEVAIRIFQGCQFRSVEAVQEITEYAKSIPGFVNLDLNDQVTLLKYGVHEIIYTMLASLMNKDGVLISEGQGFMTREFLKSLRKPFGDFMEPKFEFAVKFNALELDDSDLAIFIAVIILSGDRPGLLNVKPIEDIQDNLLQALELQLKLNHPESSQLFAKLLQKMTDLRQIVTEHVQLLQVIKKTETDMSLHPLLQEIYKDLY

[6] = molecular target: T5, Cysteinyl leukotriene receptor 1 (Homo sapiens, UniProt Q9Y271); assay: Antagonist potency at human CysLT1R expressed in African green monkey COS7 cells assessed as inhibition of LTD4-induced Ca2+ levels after 60 mins by fura-2/AM-fluorescence based spectrofluorimetry; type: functional, cell-based; details: read-out: pA2 (converted)
T5 sequence (Q9Y271 whole entry): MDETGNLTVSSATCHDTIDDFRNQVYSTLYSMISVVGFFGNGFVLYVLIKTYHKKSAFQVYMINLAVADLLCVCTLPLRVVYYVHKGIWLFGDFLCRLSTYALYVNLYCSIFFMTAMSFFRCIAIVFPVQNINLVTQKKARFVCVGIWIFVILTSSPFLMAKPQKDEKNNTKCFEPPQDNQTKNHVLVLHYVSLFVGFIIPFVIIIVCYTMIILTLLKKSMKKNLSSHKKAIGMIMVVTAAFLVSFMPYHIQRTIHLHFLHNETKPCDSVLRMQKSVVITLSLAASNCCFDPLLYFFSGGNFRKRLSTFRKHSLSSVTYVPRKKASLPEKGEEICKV

Mus musculus [7] = assay: Anti-inflammatory activity in zymosan-induced paw edema C57BL/6N mouse model assessed as reduction in paw edema at 10 mg/kg, po via gavage pretreated for 30 mins followed by zymosan injection and measured after 8 hrs post zymosan injection by plethysmometry; type: functional, organism-based
How it was run: (§1)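 Zymosan was injected intraplantar into one hindpaw of C57BL/6N mice. Test compound or vehicle was given orally at 10 mg/kg 30 min beforehand. Paw edema was measured by plethysmometry at 8 h and 24 h after zymosan, with the contralateral hindpaw as a control.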

[8] = Lipophilicity, log D of the compound at 30 uM at pH 7.4 by HPLC method; type: physicochemical; details: buffer
Mus musculus [9] = assay: Anti-inflammatory activity in zymosan-induced paw edema C57BL/6N mouse model assessed as reduction in paw edema at 10 mg/kg, po via gavage pretreated for 30 mins followed by zymosan injection and measured after 24 hrs post zymosan injection by plethysmometry; type: functional, organism-based; how it was run: as §1
[10] = Metabolic stability in Sprague-Dawley rat liver microsomes assessed as compound remaining at 10 uM in presence of NADPH regenerating system after 4 hrs by HPLC analysis; type: ADME, microsome; details: read-out: Stability
[11] = Aqueous solubility of the compound at 5 mg after 24 hrs by HPLC analysis; type: physicochemical; details: water
[12] = molecular target: T6, Nuclear receptor subfamily 1 group I member 2 (Homo sapiens, UniProt O75469); assay: Agonist activity at human PXR LBD expressed HEK293T cells at 10 uM after 12 to 14 hrs by dual-glo luciferase reporter gene assay; type: ADME
T6 sequence (O75469 whole entry): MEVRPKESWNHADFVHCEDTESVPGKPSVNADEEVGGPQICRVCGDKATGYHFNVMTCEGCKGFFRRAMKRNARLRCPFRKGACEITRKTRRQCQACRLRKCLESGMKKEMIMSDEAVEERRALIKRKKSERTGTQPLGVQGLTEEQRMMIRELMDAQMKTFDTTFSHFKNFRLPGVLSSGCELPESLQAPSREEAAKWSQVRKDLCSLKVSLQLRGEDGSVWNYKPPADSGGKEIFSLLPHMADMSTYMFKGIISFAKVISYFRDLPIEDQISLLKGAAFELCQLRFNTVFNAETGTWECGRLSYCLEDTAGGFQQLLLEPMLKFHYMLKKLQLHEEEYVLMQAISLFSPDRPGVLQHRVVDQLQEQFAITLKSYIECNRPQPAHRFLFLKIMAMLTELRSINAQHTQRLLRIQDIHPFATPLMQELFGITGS

[13] = molecular target: T7, Nuclear receptor subfamily 1 group I member 3 (Homo sapiens, UniProt Q14994); assay: Agonist activity at human CAR LBD expressed HEK293T cells at 10 uM after 12 to 14 hrs by dual-glo luciferase reporter gene assay; type: ADME
T7 sequence (Q14994 whole entry): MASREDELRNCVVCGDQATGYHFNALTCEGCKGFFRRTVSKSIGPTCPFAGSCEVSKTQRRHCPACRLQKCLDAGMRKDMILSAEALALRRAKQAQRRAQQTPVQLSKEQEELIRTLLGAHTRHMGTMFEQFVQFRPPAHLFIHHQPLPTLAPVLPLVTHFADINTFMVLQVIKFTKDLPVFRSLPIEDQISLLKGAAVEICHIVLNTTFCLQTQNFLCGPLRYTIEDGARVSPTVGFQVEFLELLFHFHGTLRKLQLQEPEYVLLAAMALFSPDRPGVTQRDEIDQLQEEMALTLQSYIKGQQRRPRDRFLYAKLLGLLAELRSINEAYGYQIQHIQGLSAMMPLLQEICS

Mus musculus [14] = assay: Drug uptake in C57BL/6JRj mouse at 10 mg/kg, po by LC-MS/MS analysis; type: ADME, organism-based; details: in vivo
How it was run: (§2)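 Four healthy wild-type male C57Bl6/J mice received a single oral dose of 10 mg/kg. Plasma concentrations were followed over time to give uptake, bioavailability and terminal half-life. Results are mean±SEM, n=4.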

Mus musculus [15] = assay: Time at which plasma concentration stays above in-vitro IC50 for sEH in C57BL/6JRj mouse at 10 mg/kg, po by LC-MS/MS analysis; type: ADME, organism-based; details: in vivo; how it was run: as §2
HepG2 = assay: Cytotoxicity against human HepG2 cells at 1 to 100 uM after 48 hrs by WST assay; type: cell-based; details: hepg2, 48 h
[16] = Elimination half life in C57BL/6JRj mouse at 10 mg/kg, po by LC-MS/MS analysis; type: ADME, organism-based; details: in vivo, read-out: beta t1/2 (converted); how it was run: as §2
Mus musculus [17] = assay: Activation of PPARgamma in C57BL/6JRj mouse assessed as up-regulation of CD36 expression at 10 mg/kg, po administered as single dose measured at 8 hrs post dose relative to untreated control; type: functional, organism-based
How it was run: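 Healthy wild-type male C57BL6/J mice were dosed orally at 10 mg/kg or with vehicle. Hepatic transcription of the PPARγ target gene CD36 was assessed in liver against vehicle-treated animals. Mean±SEM, n(vehicle)=2, n(treated)=4.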

[18] = molecular target: T1, Peroxisome proliferator-activated receptor gamma; assay: Agonist activity at PPARgamma in mouse 3T3-L1 cells assessed as induction of adipocyte differentiation at 0.3 to 3 uM after 15 days by Oil Red O staining-based assay; type: cell-based; details: 3t3-l1, 360 h
Mus musculus [19] = assay: Time at which plasma concentration stays above in-vitro EC50 for partial agonist activity at PPARgamma in C57BL/6JRj mouse at 10 mg/kg, po by LC-MS/MS analysis; type: organism-based; details: in vivo; how it was run: as §2
Mus musculus [20] = assay: Time at which plasma concentration stays above in-vitro pA2 for CysLT1 in C57BL/6JRj mouse at 10 mg/kg, po by LC-MS/MS analysis; type: ADME, organism-based; details: in vivo; how it was run: as §2

Compound	IC50 [4] [nM]	EC50 [5] [nM]	Kb [6] [nM]	further results
CN(CCOc1ccc(CC2SC(=O)NC2=O)cc1)c1ccccn1 (stereo not drawn) [ROSIGLITAZONE]	–	–	–	Activity [1]: Active; Activity [2]: Active; Activity [3]: Active
COc1cc(C(=O)NS(=O)(=O)c2ccccc2C)ccc1Cc1cn(C)c2ccc(NC(=O)NC3CCCC3)cc12	590	2490	0.794	–
COc1cc(C(=O)NS(=O)(=O)c2cccc(F)c2)ccc1Cc1cn(C)c2ccc(NC(=O)NC3CCCCC3)cc12	410	200	12.6	–
COc1cc(C(=O)NS(=O)(=O)c2ccccc2)ccc1Cc1cn(C)c2ccc(NC(=O)OC3CCCC3)cc12	2500	230	0.0794	–
COc1cc(C(=O)NS(=O)(=O)c2ccccc2C)ccc1Cc1cn(C)c2ccc(NC(=O)OC3CCCC3)cc12 [ZAFIRLUKAST]	2000	2440	–	Activity (Mus musculus [7]): inactive; logD at 30 µM [8]: 2.47; Activity (Mus musculus [9]): inactive; remaining at 4 h, 10 µM [10]: 73%; solubility at 24 h [11]: 0.14 µg/mL (≈ 0.243 µM); Activity [12]: Active; Activity [13]: Active
COc1cc(C(=O)NS(=O)(=O)c2cccc(Cl)c2)ccc1Cc1cn(C)c2ccc(NC(=O)NC3CCCCC3)cc12	680	370	1.26	–
COc1cc(C(=O)NS(=O)(=O)c2ccccc2C)ccc1Cc1cn(C)c2ccc(NC(=O)NC3CCCCC3)cc12	150	670	25.1	–
COc1cc(C(=O)NS(=O)(=O)c2cccc(C(F)(F)F)c2)ccc1Cc1cn(C)c2ccc(NC(=O)NC3CCCCC3)cc12	1490	350	5.01	–
COc1cc(C(=O)NS(=O)(=O)c2cccc(Cl)c2)ccc1Cc1cn(C)c2ccc(NC(=O)OC3CCCC3)cc12	7000	140	0.1	–
COc1cc(C(=O)NS(=O)(=O)c2ccccc2)ccc1Cc1cn(C)c2ccc(NC(=O)NC3CCCCC3)cc12	–	–	2	Activity (Mus musculus [7]): inactive; logD at 30 µM [8]: 1.7; Activity (Mus musculus [9]): Active; Drug uptake (Mus musculus [14]): Active; remaining at 4 h, 10 µM [10]: 65%; Activity [1]: Not Active; Time (Mus musculus [15]): 8 h; Activity (HepG2): Non-Toxic; solubility at 24 h [11]: 2.1 µg/mL (≈ 3.65 µM); half-life [16]: 1.9 h; Activity (Mus musculus [17]): Active; Activity [2]: inactive; Activity [18]: Not Active; Activity [13]: Not Active; Time (Mus musculus [19]): 4 h; Time (Mus musculus [20]): 8 h
COc1cc(C(=O)NS(=O)(=O)c2cc(Cl)cc(Cl)c2)ccc1Cc1cn(C)c2ccc(NC(=O)NC3CCCCC3)cc12	550	740	6.31	–
